# The campaign covered roughly 2,500 compounds. About 460 (18%) were called active.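 Rule for the calls: active = mean activation above a cutoff of low control average plus 3 SD from the earlier screen (cut at about 12% in these data); inactive = the rest.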 The list is a sample of the results.
# Experiment: compound fluorescence interference without thin filaments, confirmation, artefact control for cardiac RTF calcium sensitizer project, biochemical (AID 504382)
# Settings: IANBD fluorescence interference counterscreen, buffer, EC20 Ca2+; at 7.2 µM; hits give high values; scaled: EC20 calcium 0, EC100 calcium 100
# Summary of the method: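 Medium: MOPS buffer, 190 mM, with KCl, MgCl2, EGTA, NTA, DTT, pH 7.20; Dosing: one dose of 7.2 µM, 0.7% DMSO; Probe or stimulus: calcium at EC20 level, 0.472 mM final; Incubation: 15 min, 25 °C; Evaluation: compound fluorescence interference relative to control well signal range; Signal: fluorescence, 480/540 nm.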
row,Compound,fluorescence artifact activation
1,CCC(=O)Nc1ccc(NC(=S)NC(=O)c2oc3ccccc3c2C)cc1,0.25% (inactive)
2,CCN(CC)c1ccc(/C=C2\C(=N)N3N=C(CC(=O)N4CCOCC4)SC3=NC2=O)cc1,0.25% (inactive)
3,CCCOc1ccc(C2C(C(=O)c3ccc(C)o3)=C(O)C(=O)N2CCCn2ccnc2)cc1 (stereo not given),20.7% (active)
4,CCOC(=O)c1c(NC(=S)N2CCN(C)CC2)sc2c1CCN(C(=O)OCC)C2,1.28% (inactive)
5,CC(=O)NCC(O)c1ccc([N+](=O)[O-])cc1 (stereo not given),-0.01% (inactive)
6,CCCN1C(=O)/C(=C\C=C2\N(CC)c3ccccc3C2(C)C)SC1=S,0.28% (inactive)
7,Cc1ccc(NC(=O)C(C)Sc2nnc(C)n2C2CC2)cc1S(=O)(=O)N1CCOCC1 (stereo not given),0.96% (inactive)
8,O=C(NCC1CC1)Nc1cccc(Cl)c1,0.16% (inactive)
9,C=C(C)c1sc(-c2ccc(Cl)cc2)nc1C,0.11% (inactive)
10,Cc1ccc(S(=O)(=O)/N=C2/NC(=O)/C(=C/c3cc([N+](=O)[O-])ccc3O)S2)cc1,1.59% (inactive)
11,O=C1S/C(=C/c2ccc(N3CCOCC3)o2)C(=O)N1Cc1c(F)cccc1Cl,5.76% (inactive)
12,COc1ccccc1/C=C/C=C1\Oc2c(ccc(O)c2CN2CCN(CCO)CC2)C1=O,11.9% (active)
13,CS(=O)(=O)Nc1ccc(C2=NN(C(=O)CCCC(=O)O)C(c3cccs3)C2)cc1 (stereo not given),16.5% (active)
14,CCC(C(=O)O)N1C(=O)/C(=C/c2cccn2C)SC1=S (stereo not given),4.17% (inactive)
15,CC(C)(C)c1ccc(C(=O)N/C(=C\c2cccs2)C(=O)NCc2ccco2)cc1,0.07% (inactive)
16,Cc1ccc(/C=C2\CCC3=C2OC(N)=C(C#N)C3c2ccc(C)cc2)cc1 (stereo not given),0.12% (inactive)
17,CCN1C(=O)/C(=C\C=C2/C=CC=CN2CC)SC1=S,104% (active)
18,Cc1cc(C)nc(NC(=O)c2ccc(Cl)c(Cl)c2)n1,0.33% (inactive)
19,COC(=O)C1(C)NC(c2ccc(C)cc2)C2C(=O)N(c3ccc(F)cc3)C(=O)C21 (stereo not given),3.94% (inactive)
20,Cn1cc(C2=C(c3ccc(Cl)cc3Cl)C(=O)NC2=O)c2ccccc21,12.7% (active)
21,CC1CC1c1ccc(/C=C(\C#N)C(=O)Nc2cccc(Cl)c2Cl)o1 (stereo not given),4% (inactive)
22,N=c1oc2c3c4c(cc2cc1C(=O)Nc1ccccc1)CCCN4CCC3,4.85% (inactive)
23,O=c1oc2cc(O)ccc2cc1-c1nc2c(s1)CCc1ccccc1-2,0.02% (inactive)
24,CSc1cccc(NC(=O)c2ccc(Cl)nc2)c1,-0.04% (inactive)

row,Compound,fluorescence artifact activation
1,O=C(Nc1cnn(Cc2c(Cl)cccc2Cl)c1)C(c1ccccc1)c1ccccc1,-0.07% (inactive)
2,C/C(O)=c1/ccc2cccc3nc(C)nc1c23,13.3% (active)
3,Cc1cc(/C=C2/C(=O)N(C)C(=S)N2C)ccc1N1CCCC1,23.6% (active)
4,CC1CN(c2ccc(NS(=O)(=O)c3ccccc3)cc2C(=O)O)CC(C)O1 (stereo not given),31.9% (active)
5,COCCN(C(=O)CN1CCCc2ccccc21)c1c(N)n(Cc2ccccc2)c(=O)[nH]c1=O,3.59% (inactive)
6,CC(C)C(C(=O)O)N1C(=O)/C(=C/c2cccn2C)SC1=S (stereo not given),12.3% (active)
7,CCc1ccccc1NC(=O)COc1ccc2c(=O)c(Oc3cc(C)ccc3C)coc2c1,664% (active)
8,O=C(O)c1cccc2c1C(=O)c1ccc(N3CCCC3)cc1S2(=O)=O,-0.07% (inactive)
9,CCN1/C(=C\c2ccc3cc(C)ccc3[n+]2CC)Sc2cc(C)c(C)cc21,0.1% (inactive)
10,CC(=O)Nc1ccc(N=Cc2nc(-c3ccc(C)cc3)oc2O)cc1,8.23% (inactive)
11,COCCn1c(SCC#N)nnc1-c1ccc([N+](=O)[O-])cc1,-0.11% (inactive)
12,C=COc1ccc(N2C(=O)c3ccccc3OC2C)cc1 (stereo not given),2.14% (inactive)
13,CCOC(=O)c1c(C)oc2c1c(C=NCCO)c(O)c1ccccc12,0.07% (inactive)
14,COC(=O)CCC(=O)OC1(C)C(=O)C2=CN(Cc3ccc(OC)cc3)C(c3ccc(OC)cc3)=CC2=C(Br)C1=O (stereo not given),-0.01% (inactive)
15,O=C(Nc1ccccc1)C1=C[C@H](c2ccc3c(c2)OCO3)C[C@H](OCCCCO)O1,1.74% (inactive)
16,CCCC[C@H]1COCCS(=O)(=O)N1Cc1ccc(F)cc1,0.08% (inactive)
17,C/C(=N\Nc1ccc([N+](=O)[O-])cc1[N+](=O)[O-])c1cccnc1,0.07% (inactive)
18,COc1ccc(NC(=O)CCN2CCCC2)c(OC)c1,27.4% (active)
19,C=CCNC(=O)c1cccc2c1C(=O)c1ccc(N3CCCC3)cc1S2(=O)=O,0.04% (inactive)
20,C=CCN1C(=O)/C(=C\C=C2\N(C)c3ccccc3C2(C)C)SC1=S,0.06% (inactive)
21,C(=N\c1nc2ccccc2n1CCN1CCOCC1)/c1cccs1,-0.03% (inactive)
22,O=C(/C=C/c1nc2ccccc2s1)N1CCCCCC1,7.06% (inactive)
23,Nc1cccc2c1C(=O)N(c1ccccc1)C2=O,1.26% (inactive)
24,CC(=O)Nc1sc(/C(C#N)=C/c2ccc(Cl)c(Cl)c2)nc1-c1ccc(C)cc1,-0.03% (inactive)

row,Compound,fluorescence artifact activation
1,CC(=O)c1cc(NC(=O)c2ccc(C)cc2)c(=O)oc1/C=C/N(C)C,15.6% (active)
2,CN1C2CCC1/C(=C/c1cccn1C)C(=O)/C2=C\c1cccn1C,0.09% (inactive)
3,CCC(c1nnnn1C1CCCCC1)N1CCN(C(=O)c2ccco2)CC1 (stereo not given),6.69% (inactive)
4,COc1cccc2c1C(=O)c1c(O)c3c(c(O)c1C2=O)CC(O)(C(C)=O)CC3OC1CC(N(C)C)C(O)C(C)O1 (stereo not given),0% (inactive)
5,CS(=O)(=O)N(CC(=O)O)Cc1cccc(CN(CC(=O)O)S(C)(=O)=O)c1,0.86% (inactive)
6,CN(C)c1ccc(/C=C(\C#N)C(=O)Nc2nc3c(s2)CCN(Cc2ccccc2)C3)cc1,0.06% (inactive)
7,CSc1nc2c(c(=O)[nH]c(=O)n2C)n1CCCc1ccccc1,0.1% (inactive)
8,C=CCn1c(C)c(/C=C/c2cc[n+](C)cc2)c2ccccc21,8.02% (inactive)
9,CCCCOc1cccc(C2C(C(=O)c3cccs3)=C(O)C(=O)N2Cc2cccnc2)c1 (stereo not given),-0.01% (inactive)
10,Cc1ccc(-c2nc3ncccn3c2Nc2ccc3c(c2)OCCO3)o1,73.3% (active)
11,COC(=O)c1c(NC(=O)CN2CCN(c3cccc(Cl)c3)CC2)sc(C)c1C,0.21% (inactive)
12,COC(=O)[C@H](Cc1ccccc1)NC(=O)Nc1ccc(OC)cc1,0.02% (inactive)
13,O=C(NC1CCCCC1)C(c1ccc(F)cc1)N(Cc1ccccc1)C(=O)CN1C(=O)c2ccccc2S1(=O)=O (stereo not given),27.8% (active)
14,COc1cc(/C=C/C(=O)c2ccc3c(c2)OCO3)cc(Cl)c1O,1.66% (inactive)
15,COC(=O)c1cc(-c2cccc(OC)c2)n[nH]1,1.23% (inactive)
16,CCOc1ccc2noc3c2c1C(=O)c1ccccc1-3,0.02% (inactive)
17,CCN(CC)c1ccc(/C=C(/C#N)C(=O)NCc2ccccc2)o1,0.1% (inactive)
18,Cc1c(CN2CCCC(C)C2)c(O)n(CCO)c(=O)c1C#N (stereo not given),1.74% (inactive)
19,COC(=O)c1ccc(S(=O)(=O)N(CCO)Cc2ccccc2)n1C,-0.01% (inactive)
20,N#C/C(=C\c1ccccn1)c1nc2ccccc2s1,0.06% (inactive)
21,CCN(CC)c1ccc(/C=c2/sc3nnc(-c4ccccc4C)n3c2=O)cc1,0.53% (inactive)
22,CCOc1ccccc1N1CCN(CC(=O)N(CC(C)C)c2c(N)n(CC(C)C)c(=O)[nH]c2=O)CC1,13.8% (active)

# Reference: PubChem BioAssay AID504382 (The Scripps Research Institute Molecular Screening Center, 2011)
